Here are results for 10 molecules from ChEMBL document CHEMBL3217582, “Design of symmetrical and nonsymmetrical N,N-dimethylaminopyridine derivatives as highly potent choline kinase alpha inhibitors” (Medchemcomm, 2013).

For experiment [1], the target named is T1, Choline kinase alpha (Homo sapiens, UniProt P35790). Kind of experiment: Inhibition of CHKA in human HCT116 cells assessed as [3H]phosphocholine formation using [3H]choline chloride as substrate at 6.5 +/-4 uM incubated for 1 hr prior to substrate addition measured after 1 hr by scintillation counting analysis. The following applies: HCT-116. Type of experiment: cell-based. The essentials:
(§1)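 HCT-116 cells pretreated 1 h with 0.16, 0.8, 4, 20 or 100 µM inhibitor. Then pulsed 1 h with [3H]choline chloride (0.5 µCi/mL). Cells washed in cold PBS and extracted with methanol/chloroform. Choline removed with tetraphenylborate in heptan-4-one. Aqueous phosphocholine counted by liquid scintillation and compared with untreated controls.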
Target sequence in this assay (P35790 whole entry, looked up): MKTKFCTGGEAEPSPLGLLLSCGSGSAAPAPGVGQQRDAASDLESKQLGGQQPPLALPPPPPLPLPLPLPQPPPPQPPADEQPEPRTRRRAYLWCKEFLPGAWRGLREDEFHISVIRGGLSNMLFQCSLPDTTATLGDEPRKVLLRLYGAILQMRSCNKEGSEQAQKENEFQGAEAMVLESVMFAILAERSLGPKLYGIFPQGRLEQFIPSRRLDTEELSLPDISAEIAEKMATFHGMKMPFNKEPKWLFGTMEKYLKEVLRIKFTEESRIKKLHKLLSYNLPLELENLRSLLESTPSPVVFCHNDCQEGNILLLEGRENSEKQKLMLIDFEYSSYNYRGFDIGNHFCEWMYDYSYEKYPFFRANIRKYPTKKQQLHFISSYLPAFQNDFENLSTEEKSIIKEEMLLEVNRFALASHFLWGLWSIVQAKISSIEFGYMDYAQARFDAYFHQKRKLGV

For the next experiment, the system named is A549. Nature of the experiment: Growth inhibition of human A549 cells overexpressing CHKA2 after 72 hrs by sulforhodamine assay. Type of experiment: functional. The following applies: A549, 72 h. The essentials: (§2)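 A549 (DMEM) or HCT-116 (RPMI-1640) cells in 10% FCS, 37°C, 5% CO2. Cells treated 24 h after seeding with 9 inhibitor concentrations, six replicates, for 72 h. Fixed with 10% TCA, stained with 0.4% SRB, read at 540 nm. GI50 from variable-slope sigmoidal fit of percent-of-control curves.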

Experiment [2] can be described thus: Inhibition of recombinant delta49N CHKA2 (unknown origin) assessed as ADP formation using choline as substrate by enzyme coupled assay. More on the design: species or system Homo sapiens. The essentials:
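Δ49N CHKA2 (20 ng) with 72 µM choline and 450 µM ATP (both at KM) in 100 mM Tris pH 7.5, 100 mM KCl, 10 mM MgCl2. Coupled system: 500 µM PEP, pyruvate kinase, LDH, 250 µM NADH. Inhibitor at varying concentrations. ADP formation followed as NADH loss at 340 nm. IC50 from variable-slope sigmoidal least-squares fit.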

The target of experiment [3] is T1, Choline kinase alpha. Kind of experiment: Inhibition of CHKA in human HCT116 cells assessed as [3H]phosphocholine formation using [3H]choline chloride as substrate incubated for 1 hr prior to substrate addition measured after 1 hr by scintillation counting analysis. The following applies: for inhibition: HCT-116. Type of experiment: cell-based, HCT-116. The essentials:
as §1

Experiment [4] has as its target T1, Choline kinase alpha. Nature of the experiment: Inhibition of CHKA in human HCT116 cells assessed as [3H]phosphocholine formation using [3H]choline chloride as substrate at 2.4 +/-1 uM incubated for 1 hr prior to substrate addition measured after 1 hr by scintillation counting analysis. Type of experiment: cell-based. The following applies: HCT-116. An outline of the steps: as §1
Target sequence in this assay (P35790 whole entry, looked up): as above

The test system of another experiment is HCT-116. Nature of the experiment: Growth inhibition of human HCT116 cells overexpressing CHKA2 after 72 hrs by sulforhodamine assay. Type of experiment: functional. The following applies: HCT-116, 72 h. An outline of the steps: as §2
Experiment [5] is filed under the species Homo sapiens. Kind of experiment: Competitive inhibition of recombinant delta49N CHKA2 (unknown origin) using 72 uM choline as substrate by Lineweaver-burk plot analysis in presence of 10 uM to 5 mM ATP.
The species entered for experiment [6] is Homo sapiens. Kind of experiment: Competitive inhibition of recombinant delta49N CHKA2 (unknown origin) using 40 uM to 20 mM choline as substrate by Lineweaver-burk plot analysis in presence of 450 uM ATP.
The species named for experiment [7] is Homo sapiens. Nature of the experiment: Mixed inhibition of recombinant delta49N CHKA2 (unknown origin) using choline as substrate by Lineweaver-burk plot analysis in presence of ATP.

Calls of active or inactive are those of the source. The rule behind the calls is not given here.

The inhibition is the relative decrease from the control value, in per cent. The GI50 is the concentration that inhibits growth by half. Lower therefore signals greater sensitivity of the cells. Broadly, the IC50 is the concentration that gives 50% inhibition. For orientation: EC50 means the concentration giving half of the maximal effect. Regarding `CN(C)c1cc[n+](CCCCCCCCCCCCCC[n+]2ccc(N(C)C)cc2)cc1`, the inhibition was above 75% on Choline kinase alpha [1], “Dose-dependent effect” on Choline kinase alpha [3] and above 75% on Choline kinase alpha [4]. For the same molecule, the concentration for 50% growth inhibition (GI50) came out at 0.33 µM with A549 and 0.29 µM in the experiment on HCT-116. Moreover, the half-inhibitory concentration (IC50) in [2] amounted to 0.15 µM. Moreover, the EC50 on Choline kinase alpha [3] was 0.52 µM.

`CN(C)c1cc[n+](CCOCCOCCOCCn2cnc3ccccc32)cc1` had a concentration for 50% growth inhibition (GI50) in the experiment with HCT-116 above 1000 µM.

Take `CN(C)c1cc[n+](CCCCCCCCCCCC[n+]2ccc(N(C)C)cc2)cc1`: the values for the inhibition on Choline kinase alpha [1], at Choline kinase alpha [3] and on Choline kinase alpha [4] were above 75%, “Dose-dependent effect” and above 75%, respectively. Besides, the figures for the GI50 in the experiment with A549 and with HCT-116 were 0.38 µM and 0.64 µM, respectively. The IC50 in experiment [2] stood at 0.27 µM. The EC50 at Choline kinase alpha [3] was found to be 1.3 µM. Also, the inhibition result in the experiment filed under Homo sapiens [5] is “inactive”. Moreover, the inhibition result in the experiment listed under Homo sapiens [6] is “Active”.

As to `CN(C)c1cc[n+](CCCCCCCCCCCCn2cnc3ccccc32)cc1`, the GI50 with A549 was determined as 1.3 µM; with HCT-116 it was 0.69 µM. For the same molecule, the half-maximal inhibitory concentration (IC50) in experiment [2] was 5.1 µM.

For `CN(C)c1cc[n+](CCCCCCCCCCC[n+]2ccc(N(C)C)cc2)cc1`, the values for the GI50 in the experiment with A549 and in the experiment on HCT-116 were 1.6 µM and 2 µM, respectively. Moreover, in [2], the 50% inhibitory concentration (IC50) turned out to be 0.29 µM.

On to `CN(C)c1cc[n+](CCCCCCCCCC[n+]2ccc(N(C)C)cc2)cc1`, for which the 50% growth inhibitory concentration (GI50) in the experiment on A549 turned out to be 4.2 µM; with HCT-116, 2.8 µM. For the same molecule, the IC50 in experiment [2] came out at 0.67 µM.

Take `CN(C)c1cc[n+](CCCCCCCCCCCCn2cnc3c(N)ncnc32)cc1`: the GI50 was determined as 5.3 µM in the experiment with A549 and 4.1 µM in the experiment on HCT-116. Also, the IC50 in experiment [2] was 0.8 µM. In addition, the inhibition entry in the experiment filed under Homo sapiens [7] is “Active”.

In the case of `CN(C)c1cc[n+](CCCCCCCC[n+]2ccc(N(C)C)cc2)cc1`, the GI50 in the experiment with A549 is 3.3 µM; in the experiment on HCT-116 it was 2.5 µM. The IC50 in experiment [2] was 2.7 µM.

For the molecule `CN(C)c1cc[n+](CCOCCOCCOCC[n+]2ccc(N(C)C)cc2)cc1`, in the experiment with HCT-116, the 50% growth inhibitory concentration (GI50) was above 1000 µM.

`CN(C)c1cc[n+](CCCCCCCCC[n+]2ccc(N(C)C)cc2)cc1`: the results for the 50% growth inhibitory concentration (GI50) in the experiment on A549 and with HCT-116 were 4 µM and 2.6 µM, respectively. Besides, in [2], the half-maximal inhibitory concentration (IC50) was determined as 1.3 µM.
